Measured values from different studies.
Cell line: MCF7
Effect on: cell growth or viability

COc1nc(OCc2cccc(-c3ccccc3)c2C)ccc1CNCCNC(C)=O — IC50 (MTT): 6.2 µM
Oc1cccc(-c2nc3ccccc3[nH]2)c1 — IC50 (MTT; 48 h): > 100 µM
Nc1ccc(-c2csc(Nc3ccc4c(O)ncnc4c3)n2)cc1 — IC50 (MTT): 8.29 µM
CC/C(=C(\c1ccc(O)cc1)c1ccc(OCCNC)cc1)c1ccccc1 — IC50 (5 days): 0.675 µM
Nc1ncnc2c1ncn2[C@@H]1O[C@H](CO)[C@@H](O)[C@H]1O — IC50 (WST-1; 48 h): 48.3 µM
COc1c2c(cc3c1OCO3)[C@]13C=C[C@H](OC)C[C@H]1N(C2)C[C@H]3OC(=O)c1cccc(C)c1 — IC50 (WST-1): > 10 µM
COc1cc2ncnc(Nc3ccc(F)c(Cl)c3)c2cc1NC(=O)N/N=C/c1cccn1CCN1CCN(C)CC1 — IC50 (MTT; 72 h): 1.85 µM
Cc1cc(=O)[nH]c(=O)n1Cc1cn(-c2c3ccccc3nc3ccccc23)nn1 — IC50 (MTT): 2.7 µM
O=C(NC(=S)Nc1ccc([N+](=O)[O-])cc1)c1ccc2ccccc2c1 — IC50 (48 h): 7.7 µM
CSc1nc(/N=C/c2cccc(O)c2)n(-c2ccc(C(=O)O)cc2)n1 — IC50 (MTT): 31.2 µM
COc1cc2ncnc(Nc3ccc(F)c(Cl)c3)c2cc1NC(=O)N/N=C/c1cccn1CCCN1CCOCC1 — IC50 (MTT; 72 h): 1.44 µM
Oc1c(I)cc(I)c2cccnc12 — IC50 (MTT; 48 h): 75.1 µM
O=[N+]([O-])c1ccc(-c2nc3ccccc3n2Cc2ccccc2)cc1 — IC50 (MTT): 9.56 µM
CC(=O)OC[C@H]1O[C@@H]([S-])[C@H](OC(C)=O)[C@@H](OC(C)=O)[C@@H]1OC(C)=O.CCP(CC)CC.[Au+] — IC50 (resazurin): 5.2 µM
COc1ccc(-c2nn(-c3ccc(S(C)(=O)=O)cc3)cc2/C=N/N=c2\[nH]c(-c3ccc(Br)cc3)cs2)cc1 — IC50 (MTT; 48 h): 3.18 µM
O=C(/N=C1\SCC(=O)N1C1CCCCC1)c1ccc2ccccc2c1 — IC50 (48 h): 7.96 µM
CCOc1ccc(-c2nc3ccccc3n2Cc2ccccc2)cc1 — IC50 (MTT): 40.1 µM
O=C(NC(=S)NCCCNC(=S)NC(=O)c1ccc2ccccc2c1)c1ccc2ccccc2c1 — IC50 (48 h): 1.12 µM
CC1CCC(OCn2c[n+](Cc3ccccc3)c3ccccc32)CC1 (stereo not drawn) — IC50 (MTT; 72 h): 27 µM
FC(F)(F)c1cccc(Nc2ncnc3ccc(-c4ccc(CN5CCOCC5)cc4)cc23)c1 — IC50 (MTT; 24 h): 4.05 µM
Oc1ncnc2cc(Nc3nc(-c4ccccc4)cs3)ccc12 — IC50 (MTT): 6.21 µM
O=C1Nc2c(C(F)(F)F)cccc2[C@@]1(c1ccc(O)cc1)N1CCC(F)(F)C1 — IC50 (resazurin; 72 h): 0.022 µM
CC(C)(C)c1ccc(S(=O)(=O)NN=Cc2cn(CCN3CCOCC3)c3ccccc23)cc1 — IC50 (MTT; 48 h): 67.8 µM
COc1cc2ncnc(Nc3ccc(F)c(Cl)c3)c2cc1NC(=O)N/N=C/CN(C)C — IC50 (MTT; 72 h): 5.38 µM
COc1cccc2c1C(=O)c1c(O)c3c(c(O)c1C2=O)C[C@@](O)(C(=O)CO)C[C@@H]3O[C@H]1C[C@H](N)[C@H](O)[C@H](C)O1 — IC50 (SRB): 0.06 µM
Clc1ccccc1-c1nc2ccccc2[nH]1 — IC50 (MTT; 48 h): 69 µM
O=c1cc(CO)occ1[O-].[Cl-].[W+4].c1cc[cH-]c1.c1cc[cH-]c1 — IC50 (MTT): 590 µM
O=Cc1ccc(-c2ccc3ncnc(Nc4cccc(C(F)(F)F)c4)c3c2)cc1 — IC50 (MTT; 24 h): 15.5 µM
COc1cc2ncnc(Nc3ccc(F)c(Cl)c3)c2cc1NC(=O)N/N=C/c1cccn1CCCN(C)C — IC50 (MTT; 72 h): 1.26 µM
CC1(C)CC[C@]2(C)CC[C@]3(C)C(=CC[C@@H]4[C@@]5(C)CC[C@H](O)C(C)(C)[C@@H]5CC[C@]43C)[C@@H]2C1 — IC50 (WST-1; 48 h): 63.6 µM
CS(=O)(=O)c1ccc(-n2cc(/C=N/N=c3\[nH]c(-c4ccc([N+](=O)[O-])cc4)cs3)c(-c3ccc([N+](=O)[O-])cc3)n2)cc1 — IC50 (MTT; 48 h): 10.1 µM
Cc1ccc2nc(-c3ccc([N+](=O)[O-])cc3)n(Cc3ccccc3Cl)c2c1 — IC50 (MTT): 20.2 µM
O=[N+]([O-])c1ccc(S(=O)(=O)NN=Cc2cn(CCN3CCOCC3)c3ccccc23)cc1 — IC50 (MTT; 48 h): 82 µM
CSc1nc(/N=C/c2ccc(O)cc2)n(-c2ccc(C(=O)O)cc2)n1 — IC50 (MTT): 34.8 µM
Fc1cccc(Cl)c1-c1nc2ccccc2[nH]1 — IC50 (MTT; 48 h): > 100 µM
COc1cc2ncnc(Nc3ccc(F)c(Cl)c3)c2cc1NC(=O)N/N=C/c1cccn1CCN1CCOCC1 — IC50 (MTT; 72 h): 1.17 µM
Oc1ccc(-c2ccc3ncnc(Nc4cccc(C(F)(F)F)c4)c3c2)cc1 — IC50 (MTT; 24 h): 6.19 µM
O=C(N/N=C/c1cccn1CCN1CCOCC1)Nc1cc2c(Nc3ccc(F)c(Cl)c3)ncnc2cc1O[C@H]1CCOC1 — IC50 (MTT; 72 h): 2.13 µM
CC(=O)O[C@H]1C(=O)[C@@]2(C)[C@H]([C@H](OC(=O)c3ccccc3)[C@]3(O)C[C@H](OC(=O)[C@H](O)[C@@H](NC(=O)c4ccccc4)c4ccccc4)C(C)=C1C3(C)C)[C@]1(OC(C)=O)CO[C@@H]1C[C@@H]2O — IC50 (MTT; 48 h): 2.35 µM
c1cnc2c(c1)ccc1cccnc12 — IC50 (MTT; 48 h): > 50 µM
CSc1nc(/N=C/c2cc(C)ccc2O)n(-c2ccc(C(=O)O)cc2)n1 — IC50 (MTT): 23.9 µM
O=C(N/N=C/c1cccn1CCCN1CCCC1)Nc1cc2c(Nc3ccc(F)c(Cl)c3)ncnc2cc1O[C@H]1CCOC1 — IC50 (MTT; 72 h): 2.41 µM
c1cc2c(cc1CNCC1CCNCC1)OCO2 — IC50 (MTT; 72 h): > 100 µM
Cc1ccc2nc(-c3ccc(Cl)cc3Cl)[nH]c2c1 — IC50 (MTT; 48 h): 57.2 µM
CCN(CC)C(=S)NC(=O)c1ccc2ccccc2c1 — IC50 (48 h): 4.72 µM
COc1cccc2c1C(=O)c1c(O)c3c(c(O)c1C2=O)C[C@@](O)(C(=O)CO)C[C@@H]3O[C@H]1C[C@H](N)[C@H](O)[C@H](C)O1 — IC50 (MTT; 48 h): 0.09 µM
COc1ccc(C2=N[C@@H](c3ccc(Cl)cc3)[C@@H](c3ccc(Cl)cc3)N2C(=O)N2CCNC(=O)C2)c(OC(C)C)c1 — IC50 (MTT; 48 h): 11 µM
COc1cccc2c1C(=O)c1c(O)c3c(c(O)c1C2=O)C[C@@](O)(C(=O)CO)C[C@@H]3O[C@H]1C[C@H](N)[C@H](O)[C@H](C)O1 — IC50 (MTT; 72 h): 0.74 µM
